A short description of data set [1]: Antioxidant activity assessed as reduction of Cu2+ to Cu+ measured as copper (I) level at 1 uM measured for 1 hr. It counts as functional. In short, it runs like this:
(§1)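 Copper-reducing assay: compounds in ethanol mixed with 0.5 mM CuCl2 and 0.75 mM neocuproine (Cu+ chelator) in 10 mM phosphate buffer. Absorbance at 454 nm read for 1 h; reducing capacity expressed in μM. Trolox as reference; mean ± SD of three experiments.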

In data set [2] the test system is RAW264.7. The data set is described as follows: Inhibition of hydrogen peroxide level in RANKL-treated mouse RAW264.7 cells at 10 uM by DHR fluorescence intensity assay. It counts as functional, cell-based.
In data set [3] the test system is RAW264.7. Description: Antiosteoporotic activity in mouse RAW264.7 cells assessed as inhibition of RANKL-induced osteoclastogenesis measured as reduction in TRAP activity for 5 days by ELISA. It is filed as functional, cell-based. In short, it runs like this: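 RAW 264.7 cells differentiated 5 days with 50 ng/mL RANKL plus test samples, medium changed every 2 days. Cells then washed with ice-cold PBS, fixed in 3.5% formaldehyde (10 min) and ethanol–acetone 1:1 (1 min). They were incubated 1 h in 50 mM citrate pH 4.5 with 10 mM sodium tartrate and 6 mM PNPP, stopped in 0.1 N NaOH, A405. Expressed as % of untreated control; n = 3.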

Data set [4] deals with RAW264.7. Description: Antiosteoporotic activity in mouse RAW264.7 cells assessed as inhibition of RANKL-induced osteoclastogenesis measured as reduction in TRAP number for 5 days by light microscopy. It is filed as functional, cell-based. In short, it runs like this:
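RAW 264.7 cells seeded at 3 × 10^4/well and given test samples in differentiation medium with 50 ng/mL RANKL, changed every 2 days, for 5 days. Cells fixed in 3.5% formaldehyde 10 min and stained 1 h at 37 °C with a leukocyte acid phosphatase kit. TRAP-positive cells with ≥3 nuclei counted by light microscopy. Expressed as % of RANKL-treated cells; mean ± SD, n = 3.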

Data set [5] concerns RAW264.7. The data set is described as follows: Cytotoxicity against mouse RAW264.7 cells at 1 to 10 uM for 5 days by MTT assay. It is filed as cell-based. Particulars: raw264.7, 120 h. In short, it runs like this:
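MTT assay: RAW 264.7 cells (2 × 10^4 cells/mL) in DMEM with 10% FBS at 37 °C, 5% CO2, treated with 1–10 μM samples for 5 days. MTT then added for 1 h at 37 °C, formazan dissolved in DMSO, A570 read; percentage proliferation calculated.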

Data set [6] deals with HepG2. The data set is described as follows: Antioxidant activity against H2O2-induced intracellular oxidative stress in human HepG2 cells assessed as DCF fluorescence intensity at 1 to 10 uM. It is filed as functional, cell-based. In short, it runs like this:
(§2)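 HepG2 cells cultured 24 h in DMEM, then given compounds (1–10 μM, in DMSO) for 30 min and washed. Stress induced in HBSS with 60 μM AAPH or 1 mM H2O2 for 30 min. DCFH-DA added at 40 μM final, 30 min at 37 °C in the dark; DCF read at Ex 485/Em 535 nm. Trolox 10 μM as reference; % of untreated cells, n = 3.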

For data set [7], the system named is HepG2. Description: Antioxidant activity against […]-induced intracellular oxidative stress in human HepG2 cells assessed as DCF fluorescence intensity at 1 to 10 uM. It is filed as functional, cell-based. In short, it runs like this: as §2
Data set [8] can be described thus: Antioxidant activity assessed as trolox equivalents of peroxyl radical scavenging activity at 1 uM by ORAC assay. It counts as functional. In short, it runs like this: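 ORAC: fluorescein (40 nM final) exposed to AAPH (20 mM final) as peroxyl radical source, fluorescence recorded every 2 min relative to the initial reading. Net area under the decay curve versus blank computed and expressed as Trolox equivalents, with Trolox at 1 μM as reference; three experiments.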

Data set [9] concerns RAW264.7. Description: Inhibition of RANKL-induced ROS generation in mouse RAW264.7 cells at 10 uM by DCF fluorescence intensity assay (reference value: 143.7%); values are per cent of control.
Data set [10] has as its system RAW264.7. The data set is described as follows: Inhibition of RANKL-induced superoxide anion level in mouse RAW264.7 cells at 10 uM by DHE fluorescence intensity assay (reference value: 176.7%); values are per cent of control.
A short description of data set [11]: Antioxidant activity assessed as reduction of Cu2+ to Cu+ measured as copper (I) level at 10 uM measured for 1 hr (reference value: 2.1 uM). It counts as functional. In short, it runs like this: as §1

Experimental findings from ChEMBL document CHEMBL2331137, “Scopoletin and scopolin isolated from Artemisia iwayomogi suppress differentiation of osteoclastic macrophage RAW 264.7 cells by scavenging reactive oxygen species” (J Nat Prod, 2013) are described below.

Each structure is given as a SMILES string. Activity calls are given as the source filed them. The calls are words filed in the database; no cut-off is given here.

As to `Cc1c(C)c2c(c(C)c1O)CCC(C)(C(=O)O)O2` (stereo not given), the Activity in data set [1] came out at 1.5 µM.

As to `COc1cc2ccc(=O)oc2cc1O` [SCOPOLETIN], the inhibition result in data set [2] is “inactive”. The inhibition entry in data set [3] and in [4] was “Dose-dependent effect” each time. For the same compound, the Activity entry in data set [5] is “Non-toxic”; in data set [8], 3.3 equiv. Moreover, the outcome in data set [6], in [7] and in data set [1] was Active. Further, the level, % of control at 10 µM in data set [9] turned out to be 132%; in data set [10], 158%.

Take `COc1cc2ccc(=O)oc2cc1O[C@@H]1O[C@H](CO)[C@@H](O)[C@H](O)[C@H]1O` [SCOPOLIN]: the inhibition result in [2] is “inactive”. In addition, the inhibition entry in data set [3] and in data set [4] was “Dose-dependent effect” throughout. In addition, the Activity entry in data set [5] was “Non-toxic”; in data set [8], 0.4 equiv. In data set [6], the outcome was Active. For the same compound, in [11], the result was inactive. Moreover, the level, % of control at 10 µM worked out at 127% in data set [9] and 149% in [10].
